In ChEMBL document CHEMBL1153099, “2,4-Diaryl-4,6,7,8-tetrahydroquinazolin-5(1H)-one derivatives as anti-HBV agents targeting at capsid assembly” (Bioorg Med Chem Lett, 2010):
pIC50: −log10 of the molar value.

Key:
Hepatitis B virus = assay: Antiviral activity against HBV infected in human HepG2.2.15 cells assessed as inhibition of viral DNA replication; type: functional, organism-based, HepG2 2.2.15; conditions: for pIC50: Hepatitis B virus, HepG2 2.2.15, read-out: IC50; for IC50: hepg2 2.2.15
In short: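 HepG2.2.15 cells, which secrete virus-like particles. Reference anti-HBV agents were run as positive controls. IC50 is the mean of three experiments. A compound with no activity at its maximum nontoxic concentration was scored as not active.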

[1] = Cytotoxicity against human HepG2(2.2.15) cells; type: cell-based
In short: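 Viability of HepG2.2.15 cells was read after 48 h of compound exposure. Cytotoxic IC50 is the mean of three experiments.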

[2] = Therapeutic index, ratio of IC50 for human HepG2(2.2.15) cells to IC50 for HBV; type: cell-based; conditions: read-out: Ratio IC50

| Structure (SMILES) | pIC50 (Hepatitis B virus) | pIC50 [1] | selectivity ratio [2] | IC50 (Hepatitis B virus) |
| --- | --- | --- | --- | --- |
| CC1(C)CC(=O)C2=C(C1)NC(c1ccncc1)=NC2c1ccc(F)cc1Cl (centres undefined) | 5.31 | 3.87 | 27.3 | – |
| CC1(C)CC(=O)C2=C(C1)NC(c1nccs1)=NC2c1ccc(F)cc1Cl (centres undefined) | 5.51 | 4.24 | 19.2 | – |
| CC1(C)CC(=O)C2=C(C1)NC(c1ncccc1F)=NC2c1ccc(F)cc1Cl (centres undefined) | – | 3.43 | – | Not Active |
| O=C1CCCC2=C1C(c1ccc(F)cc1Cl)N=C(c1cccnc1)N2 (centres undefined) | 4.60 | 4.08 | – | – |
| CC1(C)CC(=O)C2=C(C1)NC(c1cccnc1)=NC2c1ccccc1Cl (centres undefined) | 4.58 | 4.17 | 2.56 | – |
| COC(=O)C1=C(C)NC(c2ncc(F)cc2F)=N[C@H]1c1ccc(F)cc1Cl | 6.11 | 3.25 | – | – |
| O=C1CCCC2=C1C(c1ccc(F)cc1Cl)N=C(c1ccccn1)N2 (centres undefined) | 5.37 | 3.21 | 144 | – |
| O=C1CCCC2=C1C(c1ccc(F)cc1)N=C(c1cccnc1)N2 (centres undefined) | – | 3.55 | – | Not Active |
| CC1(C)CC(=O)C2=C(C1)NC(c1cccnc1)=NC2c1ccc(F)cc1Cl (centres undefined) | 6.36 | 3.20 | 1420 | – |
| O=C1CCCC2=C1C(c1ccccc1)N=C(c1cccnc1)N2 (centres undefined) | – | 3.43 | – | Not Active |
| O=C1CCCC2=C1C(c1ccccc1)N=C(c1ccccn1)N2 (centres undefined) | 5.18 | 3.24 | 86.6 | – |
| Nc1ccn([C@@H]2CS[C@H](CO)O2)c(=O)n1 [LAMIVUDINE] | 6.66 | – | – | – |
| O=C1CCCC2=C1C(c1ccc(F)cc1Cl)N=C(c1cnccn1)N2 (centres undefined) | 5.64 | 3.11 | 338 | – |
| O=C1CCCC2=C1C(c1ccc(F)cc1Cl)N=C(c1ncccc1F)N2 (centres undefined) | 5.96 | 2.86 | 1240 | – |
| CC1(C)CC(=O)C2=C(C1)NC(c1cnccn1)=NC2c1ccc(F)cc1Cl (centres undefined) | 4.85 | 3.11 | 54.5 | – |
| O=C1CCCC2=C1C(c1ccccc1Cl)N=C(c1cccnc1)N2 (centres undefined) | – | 2.95 | – | Not Active |
| CC1(C)CC(=O)C2=C(C1)NC(c1cccnc1)=NC2c1ccccc1 (centres undefined) | 4.65 | 3.76 | 7.74 | – |
| CC1(C)CC(=O)C2=C(C1)NC(c1ncc(F)cc1F)=NC2c1ccc(F)cc1Cl (centres undefined) | 5.98 | 4.39 | 39.2 | – |
| CC1(C)CC(=O)C2=C(C1)NC(c1cccnc1)=NC2c1ccc(F)cc1 (centres undefined) | 4.60 | 3.84 | 5.73 | – |
| O=C1CCCC2=C1C(c1ccc(F)cc1Cl)N=C(c1c(F)cc(F)cc1F)N2 (centres undefined) | – | 3.91 | – | Not Active |
| O=C1CCCC2=C1C(c1ccc(F)cc1Cl)N=C(c1ccco1)N2 (centres undefined) | – | 3.14 | – | Not Active |
| O=C1CCCC2=C1C(c1ccc(F)cc1)N=C(c1ccccn1)N2 (centres undefined) | – | 3.29 | – | Not Active |
| O=C1CCCC2=C1C(c1ccccc1Cl)N=C(c1ccccn1)N2 (centres undefined) | – | 3.23 | – | Not Active |
| CC1(C)CC(=O)C2=C(C1)NC(c1cnccn1)=NC2c1ccccc1Cl (centres undefined) | – | 3.21 | – | Not Active |
| O=C1CCCC2=C1C(c1ccccc1Cl)N=C(c1cnccn1)N2 (centres undefined) | – | 2.83 | – | Not Active |
| CC1(C)CC(=O)C2=C(C1)NC(c1c(F)cc(F)cc1F)=NC2c1ccc(F)cc1Cl (centres undefined) | – | 5.25 | – | Not Active |
| O=C1CCCC2=C1C(c1ccc(F)cc1Cl)N=C(c1ccncc1)N2 (centres undefined) | 4.78 | 3.85 | 8.6 | – |
| O=C1CCCC2=C1C(c1ccc(F)cc1Cl)N=C(c1nccs1)N2 (centres undefined) | 5.06 | 4.32 | 5.73 | – |
